Bioassay records deposited in PubChem BioAssay by several laboratories.
GSTO1 inh – inhibitors of recombinant GSTO1, primary screen, counter-screen for RBBP9 inhibitor project, biochemical, fluorescence polarization; activity-based probe fluorescence polarization; Glutathione S-transferase omega-1 (Homo sapiens), P78417; actives 1.1% (n = 300,000); inhibition, % at 5.96 µM; AID 1974, 2009;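 active = inhibition above the campaign mean inhibition plus 3 SD, cut at about 35% in these data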;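 also: 0% = GSTO1-1 with DMSO and 100% = wells lacking GSTO1-1 enzyme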
TDP2 inh – human TDP2 enzyme inhibitors, primary screen, biochemical, epi absorbance, recombinant enzyme; T5PNP hydrolysis, p-nitrophenol absorbance 415 nm; inhibition, % at 12.8 µM; actives 0.34% (n = 370,000); AID 720702, 2013;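 active = inhibition above the mean of all tested compounds plus 3 SD, set per campaign, cut at about 25% in these data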;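 also: 0% = DMSO with enzyme and 100% = buffer with substrate but no TDP2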
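Evaluation: % inhibition relative to enzyme-containing and enzyme-free wells. Material: recombinant human TDP2. Benchmarks: enzyme-free and DMSO wells. Timing: enzyme reaction with compound for 2 h at 37 °C. Compound dosing: 12.8 µM only. Measured by: p-Nitrophenol epi absorbance. Reagent: T5PNP substrate at 5 mM, a TopII-DNA adduct mimic. Replication: single well per compound.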
PP5 inh – PP5 phosphatase inhibitors, primary screen, biochemical, fluorescence | Serine/threonine-protein phosphatase 5 (Homo sapiens), P53041 | purified PP5c, OMFP substrate fluorescence | inhibition, % at 6.7 µM | actives 0.18% (n = 320,000) | AID 1987, 2009;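 active = inhibition above the campaign's mean inhibition across all tested compounds plus 3 SD, cut at about 9.5% in these data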;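 also: 0% = DMSO only and 100% = 100 µM cantharidin control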
PP1 inh – PP1-alpha phosphatase inhibitors, primary screen, counter-screen for PP5 inhibitor project, biochemical, fluorescence, OMFP substrate, single point; purified PP1alpha; Serine/threonine-protein phosphatase PP1-alpha catalytic subunit (Homo sapiens), P62136; actives 0.9% (n = 320,000); inhibition, % at 6.7 µM; AID 2235, 2010;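 active = inhibition above the mean inhibition of all tested compounds plus 3 SD, computed separately for each screening campaign, cut at about 15% in these data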
Apaf1 inhib – inhibitors of human Apaf-1 apoptosome, primary screen, biochemical, DEVD-Rh110 fluorescence, uHTS. AID 489030, 2010. Apoptotic protease-activating factor 1 (Homo sapiens), O14727. actives 0.71% (n = 330,000). reconstituted apoptosome caspase-3 activity. inhibition, % at 20 µM; active = inhibition of at least 40% at 20 µM;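 also: plate controls were DMSO wells for no effect and DEVD-CHO caspase inhibitor wells for full effect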
Target sequence (O14727 whole entry, looked up): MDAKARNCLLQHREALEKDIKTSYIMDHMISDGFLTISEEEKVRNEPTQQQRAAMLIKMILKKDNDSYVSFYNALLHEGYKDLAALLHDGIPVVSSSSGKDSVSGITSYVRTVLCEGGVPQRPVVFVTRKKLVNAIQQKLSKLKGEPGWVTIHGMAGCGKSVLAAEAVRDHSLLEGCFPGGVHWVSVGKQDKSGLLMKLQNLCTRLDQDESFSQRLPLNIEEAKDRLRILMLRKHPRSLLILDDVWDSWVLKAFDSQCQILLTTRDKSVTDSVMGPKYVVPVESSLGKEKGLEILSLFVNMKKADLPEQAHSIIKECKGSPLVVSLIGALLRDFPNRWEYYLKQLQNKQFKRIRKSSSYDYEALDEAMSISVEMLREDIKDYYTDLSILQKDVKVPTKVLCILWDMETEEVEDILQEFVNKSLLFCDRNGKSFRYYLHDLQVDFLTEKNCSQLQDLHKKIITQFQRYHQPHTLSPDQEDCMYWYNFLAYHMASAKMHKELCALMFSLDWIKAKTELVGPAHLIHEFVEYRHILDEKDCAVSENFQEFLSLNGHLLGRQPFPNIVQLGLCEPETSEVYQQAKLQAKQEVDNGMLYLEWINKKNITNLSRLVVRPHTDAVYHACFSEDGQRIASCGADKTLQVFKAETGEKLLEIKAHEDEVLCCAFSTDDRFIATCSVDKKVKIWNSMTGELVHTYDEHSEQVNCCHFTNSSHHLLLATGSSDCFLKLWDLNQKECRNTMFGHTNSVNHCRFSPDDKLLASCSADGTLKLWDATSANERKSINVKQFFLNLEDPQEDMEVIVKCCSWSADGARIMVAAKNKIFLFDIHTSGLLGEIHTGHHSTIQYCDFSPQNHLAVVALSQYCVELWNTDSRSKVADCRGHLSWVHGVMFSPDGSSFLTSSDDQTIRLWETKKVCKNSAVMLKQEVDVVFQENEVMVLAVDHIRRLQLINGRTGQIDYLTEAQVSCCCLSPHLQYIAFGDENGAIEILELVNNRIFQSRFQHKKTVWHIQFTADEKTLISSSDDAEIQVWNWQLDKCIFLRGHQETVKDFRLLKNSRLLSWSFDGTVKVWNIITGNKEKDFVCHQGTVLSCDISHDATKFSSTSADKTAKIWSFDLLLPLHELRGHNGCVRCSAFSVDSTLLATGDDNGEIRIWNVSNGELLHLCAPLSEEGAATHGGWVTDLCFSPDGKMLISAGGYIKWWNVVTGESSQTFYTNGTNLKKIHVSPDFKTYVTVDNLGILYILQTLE
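Material: biochemical Apaf-1 apoptosome reconstitution. Medium: Hepes buffer, pH 7.5. Also added: cytochrome c activation, bis-DEVD rhodamine 110 substrate. Timing: 30 min compound preincubation, 50 min activation, room temperature. Measured by: rhodamine 110 fluorescence at Ex 480/Em 540 nm.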
Apaf-1 inh conf2 – Apaf-1 inhibitors, single-dose retest, confirmation, biochemical, fluorescence, DEVD-Rh110, 20 µM. reconstituted apoptosome, caspase-3 DEVD-Rh110 fluorescence. shares compounds with Apaf1 inhib. inhibition, % at 20 µM. AID 504614, 2011. actives 25% (n = 1,800);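 active = mean inhibition of at least 40% at 20 µM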;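 also: plate controls were DMSO wells for no effect and DEVD-CHO caspase inhibitor control wells for full effect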
Rh110 quench – Rh110 fluorescence interference by putative Apaf-1 inhibitors, confirmation, artefact control for Apaf-1 inhibitor project, biochemical, 20 µM; shares compounds with Apaf1 inhib; quenched caspase reaction; activation (fluorescence interference), % at 20 µM; 1,800 tested, under 10 active; AID 504615, 2011;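 active = signal rise of 40% or more at 20 µM, treated as a fluorescence artifact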
Fluor interf inh – fluorescence interference of Apaf-1 inhibitor hits, dose response, artefact control for Apaf-1 inhibitor project | AID 588538, 2011 | IC50, µM | fluorescence interference counterscreen, Apaf-1 assay format | 460 tested, under 10 active | shares compounds with Apaf1 inhib; call rule not given here
* = called active by the depositor; . = no result shown; ! = not confirmed by another sample. Rows were chosen to be rich in hits. Some 2.1% of all compounds tested hit in one or more screens of this group.

SMILES | GSTO1 inh | TDP2 inh | PP5 inh | PP1 inh | Apaf1 inhib | Apaf-1 inh conf2 | Rh110 quench | others
CCOc1ccc(NC(=S)Nc2cccc3cnccc23)cc1 | 6 | 15 | 2 | 1 | 96* | 17 | -4
CCc1ccc2cc(C)cc(C)c2n1 | . | 4 | . | . | . | . | .
C[C@@H]1CN([C@@H](C)CO)C(=O)c2cc(Br)cnc2O[C@@H]1CN(C)C(=O)c1ccc(F)cc1 | . | 8 | . | . | . | . | .
Cc1ccccc1Cn1cc(COC(=O)Nc2ccc(F)cc2)nn1 | . | -2 | . | . | . | . | .
CC1(C)Oc2cc(N)c([N+](=O)[O-])cc2O1 | 12 | 5 | 0 | 2 | -3 | . | .
Cc1cccc(N(Cc2ccccc2)C(=O)c2ccc(C)c(S(=O)(=O)N3CCOCC3)c2)c1 | . | -9 | 3 | 1 | 13 | . | .
C#CCOCCOCCOCCNc1nc(N2CCN(C(=O)[C@H](CCCCN)n3cc([C@@H](N)C(C)CC)nn3)CC2)nc(N2CCN(C(=O)[C@H](Cc3cc4ccccc4[nH]3)n3cc([C@@H](N)C(C)CC)nn3)CC2)n1 (some centres undefined) | . | . | . | . | 53* | 4 | -7
CC(=O)N1C[C@@H](c2c[nH]c3ccccc23)C=C[C@H]1C(=O)NS(=O)(=O)c1ccc(C)cc1 | . | -12 | . | . | . | . | .
O=C(c1cc(C2CC2)on1)N(C1CCCCC1)C1CCCCC1 | . | -10 | . | . | . | . | .
CCCN(C(=O)Cn1ncc2c([nH]c3ccccc32)c1=O)c1ccccc1C | -1 | 6 | 3 | 5 | 10 | . | .
CCC/C(=C1/c2ccccc2C(=O)N1c1ccccc1)c1cnc(OC)nc1 | . | 0 | . | . | 41* | 24 | 2
C=CCC[C@@H](Cc1ccc(F)cc1)C(=O)OC[C@H]1CCCN1C(=O)[C@@H](CC=C)CC(=O)N[C@H](CO)Cc1ccccc1 | . | -8 | . | . | 40* | 34 | 6
CCN(C(=S)Nc1cccnc1)c1cccc2ccccc12 | 14 | -2 | 4 | -4 | 85* | 12 | -4
C[C@@H]1CN([C@H](C)CO)C(=O)Cc2cc(NS(=O)(=O)c3ccc(Cl)cc3)ccc2O[C@H]1CN(C)Cc1ccc(C(F)(F)F)cc1 | . | . | . | . | 41* | 27 | 9
Nc1ccc(-n2nc3ccccc3n2)cc1 | 4 | 10 | 2 | 0 | 5 | . | .
O=C(CCn1c2c(c3ccccc31)CCCC2)NNC(=O)c1ccc([N+](=O)[O-])cc1 | 3 | -3 | -1 | 1 | 81* | 85* | 7 | Fluor interf inh=>100
O=c1c2cc(Br)ccc2nc(-c2ccc(Cl)cc2)n1O | -1 | -17 | -1 | 0 | . | . | .
CCOC(=O)C1=C(COCCN)NC(C)=C(C(=O)OC)C1c1ccccc1Cl (centres undefined) | 6 | 6 | 4 | 5 | 49*! | 8 | -10
C#CCOCCOCCOCCNc1nc(N2CCN(C(=O)CCCCCCCCCCNC(=O)[C@H](CCCCN)n3cc(CCO)nn3)CC2)nc(N2CCN(C(=O)CCCCCCCCCCNC(=O)[C@H](CCCCN)n3cc(CCCC(=O)O)nn3)CC2)n1 | 4 | 5 | 1 | 0 | 59* | 34 | 9
Cc1[nH]n(-c2ccccc2)c(=O)c1N=Nc1nccs1 | 15 | -6 | 2 | 6 | 73* | 35 | 19
CCCCNc1c(-c2ccc(SC(C)CC)cc2)nc2cnccn12 (centres undefined) | . | . | . | . | 60* | 46* | 33 | Fluor interf inh=>100
CCOc1cc(/C=C/c2nc3cc(C)c(C)cc3s2)ccc1OCC(=O)N1CCOCC1 | -16 | 8 | 0 | 3 | 45* | 17 | -15
CC(C)C[C@@H]1COc2cc(Br)ccc2S(=O)(=O)N1Cc1cn(Cc2ccc(F)cc2)nn1 | . | 0 | . | . | . | . | .
Cc1ccc(-c2nn3c(C)nnc3c3ccccc23)cc1S(=O)(=O)NCc1ccco1 | -6 | 0 | 0 | 4 | 44* | 61* | 5 | Fluor interf inh=>100
Cc1[nH]n(-c2ccccc2)c(=O)c1N=Nc1ccccc1O | . | -9 | . | . | 18 | . | .
SMILES | GSTO1 inh | TDP2 inh | PP5 inh | PP1 inh | Apaf1 inhib | Apaf-1 inh conf2 | Rh110 quench | others
COc1ccc(Br)cc1C1CC(=O)N2CN(Cc3ccccc3)CSC2=C1C#N (centres undefined) | -5 | -4 | 0 | -5 | 78* | 20 | 0
CCOC(=O)C1=CCN(S(=O)(=O)c2ccc(F)cc2)C1c1ccc(Cl)c(Cl)c1 (centres undefined) | . | -3 | . | . | . | . | .
CCNc1ccc(Br)cc(C(=O)/C=C/c2ccc(Cl)cc2)c1=O | 7 | . | -4 | 7 | 1 | . | .
COc1ccc(/C=N/Nc2cc(C)nc3ccc(OC)cc23)c(OC)c1 | -4 | -3 | 2 | 14 | 43* | 0 | 7
Cc1cc(C(=O)N/N=C2\CC(=O)c3ccccc32)c(C)n1-c1ccc(F)cc1 | 55* | 17 | 4 | 14 | 69* | 22 | -2
O=C(Nn1cnnc1)c1ccc(F)cc1 | -1 | 4 | 1 | 0 | 3 | . | .
CCCCCCSc1ccc(-c2nc3ccc(Cl)cn3c2NCCCC)cc1OC | . | 4 | . | . | 39 | . | .
CN(C)CC(c1ccc(O)cc1)C1(O)CCCCC1 (centres undefined) | . | -7 | . | . | . | . | .
COc1ccc(-c2c(C#Cc3ccsc3)c3cc(Br)ccc3n2C)cc1 | . | 7 | 0 | 1 | -7 | . | .
CCOC(=O)c1csc(NC(=O)C2CCCN(S(=O)(=O)c3ccc(C)cc3)C2)n1 (centres undefined) | . | 9 | . | . | . | . | .
CN1CCN(c2ccc(NC(=O)c3ccc(-c4ccc(Cl)cc4)o3)cc2)CC1 | 10 | -19 | 3 | 1 | 65* | 34 | 20
Cc1cc(C)c(S(=O)(=O)/N=C2/C=C(SCC(=O)O)C(=O)c3ccccc32)cc1C | . | . | . | . | 72* | 55* | -2 | Fluor interf inh=>100
Cc1noc(C)c1COc1ccccc1C(=O)N1CCN(c2cccc(C(F)(F)F)c2)CC1 | . | -12 | 3 | 1 | 35 | . | .
Cc1cc(NC(=S)Nc2cccc3ccccc23)n[nH]1 | 10 | -8 | 1 | 2 | -3 | . | .
CN(C)S(=O)(=O)c1cccc(NC(=O)COC(=O)/C=C/c2ccco2)c1 | 0 | 3 | 0 | -2 | 95* | 6 | 1
COCc1ccc(CN2CCC(C(=O)Nc3cccc(-c4cccc(Cl)c4)c3)CC2)o1 | -13 | 2 | 7 | 9 | 49* | 17 | 8
O=P(CCCCCCCCCP(=O)(c1ccccc1)c1ccccc1)(c1ccccc1)c1ccccc1 | -5 | -6 | 5 | 11 | 53* | 30 | 1
CCOC(=O)C1=C(C)NC(C)=C(C(=O)OC)C1c1cccc(Cl)c1Cl (centres undefined) | 5 | 2 | 5 | 7 | 5 | . | .
CCOC(=O)N(C)[C@H]1C[C@H]2c3[nH]c4cccc(-c5cccc(F)c5)c4c3CCN2C(=O)[C@H]1[C@H](C)O | . | -2 | . | . | . | . | .
O=C(COc1c(Cl)cc(Cl)cc1Cl)N/N=C/c1ccc[nH]1 | . | 4 | . | . | . | . | .
COc1ccc(S(=O)(=O)N2CCCCCC2)cc1C(=O)N(C)Cc1ccc(Cl)cc1Cl | 3 | -13 | 5 | 4 | 27 | . | .
